In ChEMBL document CHEMBL4024715, “An in vitro and in vivo evaluation of new potential trans-sialidase inhibitors of Trypanosoma cruzi predicted by a computational drug repositioning method” (Eur J Med Chem, 2017):
Converted amounts (≈) assume the structure as drawn. The source made the active and inactive calls. The calls are words filed in the database; no cut-off is given here.

How the values were obtained:
Trypanosoma cruzi [1] = experiment: Trypanocidal activity against trypomastigote stage of Trypanosoma cruzi NINOA infected in NIH mouse blood assessed as parasite lysis at 50 ug/ml after 24 hrs by optical microscopic method relative to control; format: functional
In short: (§1)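 Blood from infected NIH mice was taken by cardiac puncture at peak infection and adjusted to 1×10^6 trypomastigotes/mL. Compounds came from 10 mg/mL DMSO stocks diluted in water; final DMSO below 1%. Incubation was 24 h at 4 °C. Controls were DMSO/H₂O 1:99, untreated blood and reference drug. Trypomastigotes in 5 µL blood were counted by the Brener method at 40×. Percent lysis was taken versus the negative control, with three runs per strain.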

Trypanosoma cruzi [2] = experiment: Trypanocidal activity against bloodstream form of Trypanosoma cruzi NINOA infected in NIH mouse assessed as reduction in parasitemia at 100 mg/kg, po measured at 4 hrs post dose by microscopic method relative to control; format: functional; design: scale not given: the % may be the effect or the level left
In short: (§2)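 Groups of five female NIH mice (20-25 g) infected intraperitoneally with 2×10^5 bloodstream trypomastigotes. At peak parasitemia (days 19-24), compounds suspended in 4% gum arabic were given orally, 100 mg/kg total dose. Vehicle-only controls. Tail blood examined microscopically at 2, 4 and 6 h after dosing. Parasitemia reduction scored against trypomastigote counts at each interval.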

Trypanosoma cruzi [3] = experiment: Trypanocidal activity against bloodstream form of Trypanosoma cruzi NINOA infected in NIH mouse assessed as reduction in parasitemia at 100 mg/kg, po measured at 6 hrs post dose by microscopic method; format: functional, organism-based; in short: as §2
Trypanosoma cruzi [4] = experiment: Trypanocidal activity against bloodstream form of Trypanosoma cruzi NINOA infected in NIH mouse assessed as reduction in parasitemia at 100 mg/kg, po measured at 2 to 4 hrs post dose by microscopic method; format: functional, organism-based; in short: as §2
Trypanosoma cruzi [5] = experiment: Trypanocidal activity against trypomastigote stage of Trypanosoma cruzi INC-5 infected in NIH mouse blood assessed as parasite lysis at 50 ug/ml after 24 hrs by optical microscopic method relative to control; format: functional; in short: as §1
[6] = Solubility of the compound in water; format: physicochemical; conditions: buffer
[7] = target: T1, Trans-sialidase (Trypanosoma cruzi) (UniProt Q26964); experiment: Inhibition of Trypanosoma cruzi trans-sialidase at 1 mM using N-acetyllactosamine as substrate in presence of 3'-sialyllactose measured after 15 mins by HPAEC-PAD relative to control
T1 sequence (whole entry): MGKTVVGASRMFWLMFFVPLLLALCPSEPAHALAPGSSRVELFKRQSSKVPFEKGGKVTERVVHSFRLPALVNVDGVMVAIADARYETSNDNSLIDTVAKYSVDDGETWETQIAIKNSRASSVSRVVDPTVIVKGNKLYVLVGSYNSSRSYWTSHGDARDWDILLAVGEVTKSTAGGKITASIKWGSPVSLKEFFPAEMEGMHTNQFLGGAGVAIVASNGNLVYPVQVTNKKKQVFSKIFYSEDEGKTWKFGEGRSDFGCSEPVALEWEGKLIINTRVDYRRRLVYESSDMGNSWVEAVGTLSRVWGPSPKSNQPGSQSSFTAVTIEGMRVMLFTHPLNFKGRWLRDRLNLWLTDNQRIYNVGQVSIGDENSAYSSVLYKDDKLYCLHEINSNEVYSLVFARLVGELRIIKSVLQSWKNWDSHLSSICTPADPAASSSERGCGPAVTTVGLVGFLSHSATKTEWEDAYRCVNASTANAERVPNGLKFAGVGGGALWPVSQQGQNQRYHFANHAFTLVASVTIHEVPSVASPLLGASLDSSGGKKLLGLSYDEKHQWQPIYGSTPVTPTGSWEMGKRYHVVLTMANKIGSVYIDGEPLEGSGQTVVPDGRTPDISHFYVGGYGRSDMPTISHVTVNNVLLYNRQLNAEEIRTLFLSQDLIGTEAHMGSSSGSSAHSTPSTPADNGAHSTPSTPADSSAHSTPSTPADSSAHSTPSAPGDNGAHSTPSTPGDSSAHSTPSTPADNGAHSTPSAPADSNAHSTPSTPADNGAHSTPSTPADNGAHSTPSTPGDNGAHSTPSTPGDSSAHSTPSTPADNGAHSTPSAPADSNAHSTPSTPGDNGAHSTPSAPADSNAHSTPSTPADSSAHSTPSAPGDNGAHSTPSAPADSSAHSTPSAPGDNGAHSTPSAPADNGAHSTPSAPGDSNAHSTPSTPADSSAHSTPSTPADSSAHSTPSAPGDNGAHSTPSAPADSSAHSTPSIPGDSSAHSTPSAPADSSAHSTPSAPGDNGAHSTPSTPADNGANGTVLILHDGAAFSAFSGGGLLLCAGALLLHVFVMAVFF
In short: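 Purified T. cruzi Ts (300 ng) incubated 15 min at room temperature in 20 mM Tris-HCl pH 7, 30 mM NaCl with 1 mM 3'-sialyllactose donor, 1 mM N-acetyllactosamine acceptor and 1 mM inhibitor. Water-insoluble compounds added from 10 mM DMSO stock; DMSO-only control. Samples diluted 12-fold and analysed by HPAEC-PAD. Inhibition from 3'-sialyl-N-acetyllactosamine relative to total sialylated products, with vs without compound.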

Trypanosoma cruzi [8] = experiment: Trypanocidal activity against trypomastigote stage of Trypanosoma cruzi NINOA infected in NIH mouse blood after 24 hrs by optical microscopic method
Trypanosoma cruzi [9] = experiment: Trypanocidal activity against bloodstream form of Trypanosoma cruzi NINOA infected in NIH mouse assessed as reduction in parasitemia at 100 mg/kg, po measured up to 6 hrs post dose by microscopic method; format: functional, organism-based; in short: as §2
Trypanosoma cruzi [10] = experiment: Trypanocidal activity against trypomastigote stage of Trypanosoma cruzi INC-5 infected in NIH mouse blood after 24 hrs by optical microscopic method; format: functional; conditions: INC-5, Blood
Trypanosoma cruzi [11] = experiment: Trypanocidal activity against bloodstream form of Trypanosoma cruzi INC-5 infected in NIH mouse assessed as reduction in parasitemia at 100 mg/kg, po measured up to 6 hrs post dose by microscopic method; format: functional, organism-based; in short: as §2
Trypanosoma cruzi [12] = experiment: Trypanocidal activity against bloodstream form of Trypanosoma cruzi INC-5 infected in NIH mouse assessed as reduction in parasitemia at 100 mg/kg, po measured at 6 hrs post dose by microscopic method; format: functional, organism-based; in short: as §2
Trypanosoma cruzi [13] = experiment: Trypanocidal activity against bloodstream form of Trypanosoma cruzi INC-5 infected in NIH mouse assessed as reduction in parasitemia at 100 mg/kg, po measured at 2 to 4 hrs post dose by microscopic method; format: functional, organism-based; in short: as §2

Row | Structure (SMILES) | Activity (Trypanosoma cruzi [1]) [%] | Activity (Trypanosoma cruzi [2]) [%] | Activity (Trypanosoma cruzi [3]) | Activity (Trypanosoma cruzi [4]) | Activity (Trypanosoma cruzi [5]) [%] | solubility [6] | inhibition [7] | LC50 (Trypanosoma cruzi [8]) [µg/mL] | Activity (Trypanosoma cruzi [9]) | LC50 (Trypanosoma cruzi [10]) [µg/mL] | Activity (Trypanosoma cruzi [11]) | Activity (Trypanosoma cruzi [12]) | Activity (Trypanosoma cruzi [13])
1 | O=C(O)c1cc(/N=N/c2ccc(S(=O)(=O)Nc3ccccn3)cc2)ccc1O [SULFASALAZINE] | 92 | 60 | inactive | Active | 10 | Insoluble | 37.6% | 19.3 (≈ 48.4 µM) |  |  |  |  | 
2 | O=C(Cn1ccnc1[N+](=O)[O-])NCc1ccccc1 [BENZNIDAZOLE] | 69 |  |  |  | 56 |  |  | 46.6 (≈ 179 µM) | Active | 40.6 (≈ 156 µM) | Active |  | 
3 | CCN1CCN(C(=O)N[C@@H](C(=O)N[C@@H]2C(=O)N3C(C(=O)[O-])=C(CSc4nnnn4C)CS[C@H]23)c2ccc(O)cc2)C(=O)C1=O.[Na+] [CEFOPERAZONE SODIUM] | 64 |  | inactive | Active | 71 |  | 10.1% | 25.8 |  | 23 |  | inactive | Active
4 | O=C(O)C(O)C(O)C(=O)O.O=C(c1ccc(F)cc1)C1CCN(CCn2c(=O)[nH]c3ccccc3c2=O)CC1 [KETANSERIN TARTRATE] | 89 |  |  |  | 73 |  |  | 13.6 |  | 18.4 |  |  | 
5 | CC(C)(C)c1ccc(C(O)CCCN2CCC(C(O)(c3ccccc3)c3ccccc3)CC2)cc1 (stereo not given) [TERFENADINE] | 100 |  | inactive | Active | 100 | Insoluble | 8.2% | 16.3 (≈ 34.6 µM) |  | 4.5 (≈ 9.54 µM) |  | inactive | Active
6 | NC(=O)c1cc[n+](CC2=C(C(=O)[O-])N3C(=O)[C@@H](NC(=O)[C@@H](c4ccccc4)S(=O)(=O)[O-])[C@H]3SC2)cc1.[Na+] [CEFSULODIN SODIUM] | 87 |  |  |  | 14 |  |  | 16.6 |  |  |  |  | 
7 | CC1CS(=O)(=O)CCN1/N=C/c1ccc([N+](=O)[O-])o1 (stereo not given) [NIFURTIMOX] | 66 |  |  |  | 51 |  |  |  |  |  |  |  | 
8 | NC(=O)c1cc[n+](CC2=C(C(=O)[O-])N3C(=O)[C@@H](NC(=O)[C@@H](c4ccccc4)S(=O)(=O)O)[C@H]3SC2)cc1 |  |  | inactive | Active |  |  | inactive |  |  |  |  |  | 
9 | COC(=O)Nc1nc2cc(C(=O)c3ccc(F)cc3)ccc2[nH]1 [FLUBENDAZOLE] | 41 |  |  |  | 42 | Insoluble | inactive |  |  |  |  |  | 
10 | COc1cc2nc(N3CCN(C(=O)C4COc5ccccc5O4)CC3)nc(N)c2cc1OC.CS(=O)(=O)O (stereo not given) [DOXAZOSIN MESYLATE] | 97 |  |  |  | 89 | Insoluble | 5.3% | 12.9 |  | 14.7 |  |  | 
